# Measurements published in ChEMBL document CHEMBL3352470, “New ent-kauranes from the fruits of Annona glabra and their inhibitory nitric oxide production in LPS-stimulated RAW264.7 macrophages” (Bioorg Med Chem Lett, 2015).
# What was measured:
# RAW264.7 [1] = test: Inhibition of LPS-induced nitric oxide production in mouse RAW264.7 cells after 24 hrs by Griess assay relative to vehicle-treated control; type: functional, cell-based; details: RAW264.7, 24 h
# In short: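 RAW 264.7 cells were seeded at 5×10^5 cells/mL. After 3 h they were pretreated with compound at a series of concentrations chosen from the screening results, then stimulated 24 h with 1 µg/mL LPS. Nitrite in the supernatant was read by the Griess reaction. IC50 came from the dose-dependent inhibition. Dexamethasone was the positive control.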
# RAW264.7 [2] = test: Cytotoxicity against mouse RAW264.7 cells at 30 uM by MTT assay relative to control; type: cell-based; details: raw264.7, 30 µM
# RAW264.7 [3] = test: Inhibition of LPS-induced nitric oxide production in mouse RAW264.7 cells at 30 uM after 24 hrs by Griess assay relative to vehicle-treated control; type: functional; details: RAW264.7, 24 h
# In short: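 RAW 264.7 cells were seeded at 5×10^5 cells/mL. After 3 h they were pretreated with compound at 3, 10 and 30 µM, then 1 µg/mL LPS was added for 24 h. Supernatant nitrite was measured by the Griess reaction. Controls were unstimulated cells, LPS alone and dexamethasone. Values are mean ± SD of three independent experiments.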
SMILES,IC50 (RAW264.7 [1]) [µM],Activity (RAW264.7 [2]),inhibition at 30 µM (RAW264.7 [3]) [%]
C[C@@]12CCC[C@@](C)(C=O)[C@H]1CC[C@@]13C[C@@H](CC[C@H]12)[C@](O)(CO)C3,0.32,Non-toxic,90
CC1(C)CCC[C@]2(C)[C@@H]1CC[C@@]13C[C@@H](CC[C@H]12)[C@](O)(CO)C3,6.2,Non-toxic,70.4
C[C@@]12CCC[C@@](C)(C(=O)O)[C@H]1CC[C@@]13C[C@@H](CC[C@H]12)[C@](O)(CO)C3,14.3,Non-toxic,70.4
C[C@@]12CCC[C@@](C)(C(=O)O[C@@H]3O[C@H](CO)[C@@H](O)[C@H](O)[C@H]3O)[C@H]1C[C@H](O)[C@]13C=C(CO)[C@H](CC[C@@H]21)C3,0.01,Non-toxic,90
C[C@@]12CCC[C@@](C)(C(=O)O[C@@H]3O[C@H](CO)[C@@H](O)[C@H](O)[C@H]3O)[C@H]1C[C@H](O)[C@@]13C[C@@H](CC[C@@H]21)[C@@H](CO)C3,> 30,Non-toxic,
C[C@@]12CCC[C@@](C)(C(=O)O)[C@H]1C[C@H](O)[C@@]13C[C@@H](CC[C@@H]21)[C@@](O)(CO)C3,0.39,Non-toxic,90
CC1(C)CCC[C@]2(C)[C@@H]1CC[C@@]13C[C@@H](CC[C@H]12)[C@@](O)(CO)C3,17.1,Non-toxic,70.4
C[C@@]12CCC[C@@](C)(C(=O)O[C@@H]3O[C@H](CO)[C@@H](O)[C@H](O)[C@H]3O)[C@H]1CC[C@@]13C[C@@H](CC[C@H]12)[C@@](O)(CO)C3,> 30,Non-toxic,
